Experimental data as given in ChEMBL document CHEMBL4613313, “Multiple in Vitro Inhibition of HIV-1 Proteins by 2,6-Dipeptidyl-anthraquinone Conjugates Targeting the PBS RNA” (ACS Med Chem Lett, 2020).
Activity calls are given as the source filed them. No cut-off for these calls is given here.

How the values were obtained:
PBS RNA [1] = test: Binding affinity to HIV1 (+)PBS RNA assessed as compound-RNA complex formation at stoichiometry ratio of 2:1 incubated for 30 mins measured under non-denaturing conditions by ESI-MS analysis; format: nucleic-acid assay; conditions: Human immunodeficiency virus 1
Summary of the method: (§1)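 ESI-MS binding: compound–RNA mixtures analysed for free and compound-bound RNA species, including 2:1 complexes. Species peak intensities were quantified to give the free versus bound partitioning, and the percentage of bound substrate in each spectrum was used to derive relative binding affinity for each RNA construct.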

PBS RNA [2] = test: Binding affinity to HIV1 (-)PBS RNA assessed as compound-RNA complex formation at stoichiometry ratio of 2:1 incubated for 30 mins measured under non-denaturing conditions by ESI-MS analysis; format: nucleic-acid assay; conditions: Human immunodeficiency virus 1; summary of the method: as §1
PBS RNA [3] = test: Binding affinity to HIV1 (+)/(-) PBS RNA sequence assessed as inhibition of HIV-1 Tat (48 to 57 residues) mediated (+)/(-)PBS RNA annealing preincubated with (+)/(-)PBS RNA for 15 mins followed by peptide addition and measured after 10 mins by RAMPA assay; format: nucleic-acid assay, Human immunodeficiency virus 1
Summary of the method: (§2)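 Each folded PBS RNA strand (1 μM) was preincubated with compound for 15 min at room temperature. The two strands were then mixed with annealer: NC at 3 μM for line 4, Tat(48–57) […]. Annealing ran 10 min at room temperature and products were resolved by gel. The annealer-induced duplex band was quantified to derive IC50, reported as mean ± SEM of triplicate experiments.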

PBS RNA [4] = test: Binding affinity to HIV1 (+)PBS/(-)PBS RNA sequence assessed as inhibition of recombinant full-length HIV-1 nucleocapsid protein-mediated (+)/(-)PBS RNA annealing preincubated with (+)/(-)PBS RNA for 15 mins followed by NC addition and measured after 10 mins by RAMPA assay; format: nucleic-acid assay, Human immunodeficiency virus 1; summary of the method: as §2
PBS RNA [5] = test: Binding affinity to HIV1 (-)PBS RNA assessed as compound-RNA complex formation at stoichiometry ratio of 1:1 incubated for 30 mins measured under non-denaturing conditions by ESI-MS analysis; format: nucleic-acid assay; conditions: Human immunodeficiency virus 1
Summary of the method: (§3)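 In ESI-MS spectra of compound–RNA mixtures, peaks for free RNA and complexed species were quantified. The percentage of bound substrate in each spectrum gave the relative binding affinity for each RNA construct.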

PBS RNA [6] = test: Binding affinity to HIV1 (+)PBS RNA assessed as compound-RNA complex formation at stoichiometry ratio of 1:1 incubated for 30 mins measured under non-denaturing conditions by ESI-MS analysis; format: nucleic-acid assay; conditions: Human immunodeficiency virus 1; summary of the method: as §3
PBS RNA [7] = test: Binding affinity to HIV1 (+)PBS RNA at apical loop assessed as compound-RNA complex formation at stoichiometry ratio of 1:1 by MS/MS spectrum analysis; format: nucleic-acid assay; conditions: Human immunodeficiency virus 1

Compound	Activity (PBS RNA [1])	Activity (PBS RNA [2])	IC50 (PBS RNA [3])	IC50 (PBS RNA [4])	Activity (PBS RNA [5])	Activity (PBS RNA [6])	Activity (PBS RNA [7])
NCCCCC(N)C(=O)NCC(=O)Nc1ccc2c(c1)C(=O)c1ccc(NC(=O)CNC(=O)C(N)CCCCN)cc1C2=O (stereo unspecified)	Active	Active	18 µM	23 µM	–	–	–
C[C@@H](NC(=O)C(N)CCCN)C(=O)Nc1ccc2c(c1)C(=O)c1ccc(NC(=O)[C@@H](C)NC(=O)C(N)CCCN)cc1C2=O (stereo partly specified)	–	–	54 µM	55 µM	Active	Active	–
NCCC(N)C(=O)NCCC(=O)Nc1ccc2c(c1)C(=O)c1ccc(NC(=O)CCNC(=O)C(N)CCN)cc1C2=O (stereo unspecified)	–	–	24 µM	30 µM	Active	Active	–
C[C@H](NC(=O)C(N)CCCN)C(=O)Nc1ccc2c(c1)C(=O)c1ccc(NC(=O)[C@H](C)NC(=O)C(N)CCCN)cc1C2=O (stereo partly specified)	–	–	16 µM	21 µM	Active	Active	–
C[C@H](NC(=O)C(N)CCN)C(=O)Nc1ccc2c(c1)C(=O)c1ccc(NC(=O)[C@H](C)NC(=O)C(N)CCN)cc1C2=O (stereo partly specified)	–	–	> 100 µM	88 µM	Active	Active	–
C[C@@H](NC(=O)C(N)CCCCN)C(=O)Nc1ccc2c(c1)C(=O)c1ccc(NC(=O)[C@@H](C)NC(=O)C(N)CCCCN)cc1C2=O (stereo partly specified)	–	–	48 µM	54 µM	Active	Active	–
NCCCC(N)C(=O)NCCC(=O)Nc1ccc2c(c1)C(=O)c1ccc(NC(=O)CCNC(=O)C(N)CCCN)cc1C2=O (stereo unspecified)	Active	Active	20 µM	20 µM	–	–	–
NCCCC(N)C(=O)NCC(=O)Nc1ccc2c(c1)C(=O)c1ccc(NC(=O)CNC(=O)C(N)CCCN)cc1C2=O (stereo unspecified)	–	–	34 µM	30 µM	Active	Active	–
C[C@H](NC(=O)C(N)CCCCN)C(=O)Nc1ccc2c(c1)C(=O)c1ccc(NC(=O)[C@H](C)NC(=O)C(N)CCCCN)cc1C2=O (stereo partly specified)	Active	Active	15 µM	12 µM	–	–	Active
C[C@H](NC1(N)CCNCC1)C(=O)Nc1ccc2c(c1)C(=O)c1ccc(NC(=O)[C@H](C)NC3(N)CCNCC3)cc1C2=O	–	–	> 200 µM	> 200 µM	Active	Active	–
NCCCCC(N)C(=O)NCCC(=O)Nc1ccc2c(c1)C(=O)c1ccc(NC(=O)CCNC(=O)C(N)CCCCN)cc1C2=O (stereo unspecified)	–	–	> 100 µM	85 µM	–	–	–
C[C@H](NC(=O)C(N)CN)C(=O)Nc1ccc2c(c1)C(=O)c1ccc(NC(=O)[C@H](C)NC(=O)C(N)CN)cc1C2=O (stereo partly specified)	–	–	45 µM	54 µM	Active	Active	–
C[C@@H](NC1CCNCC1)C(=O)Nc1ccc2c(c1)C(=O)c1ccc(NC(=O)[C@@H](C)NC3CCNCC3)cc1C2=O	–	–	> 200 µM	> 200 µM	Active	Active	–
